Source: ChEMBL document CHEMBL2380285, “Quinolin-4(1H)-imines are potent antiplasmodial drugs targeting the liver stage of malaria” (J Med Chem, 2013)
pIC50: −log10 of the molar value. Activity calls are given as the source filed them. The calls are words filed in the database; no cut-off is given here.

What was measured:
Plasmodium berghei [1] = test: Antiplasmodial activity against liver stage Plasmodium berghei infected in human HuH7 cells co-expressing GFP-Luccon treated for 1 hr prior to infection followed by 24 hrs after compound washout measured after 48 hrs post-infection by Alamar Blue assay; type: functional, organism-based; conditions: Huh-7
Outline: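 Huh-7 hepatoma cells infected with P. berghei were exposed to a rising series of inhibitor concentrations, with 10 μM the highest tested. IC50 was read from sigmoidal concentration–response curves.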

[2] = Binding affinity to hematin (unknown origin) by UV-visible titration analysis
[3] = Half life in rat liver microsomes at 1 uM after 24 hrs by LC-MS/MS analysis
[4] = Cytotoxicity against human HepG2 cells after 48 hrs by Alamar Blue assay; type: cell-based
[5] = Selectivity index, ratio of CC50 for human HepG2 cells to IC50 for liver stage Plasmodium berghei; type: functional
Plasmodium falciparum [6] = test: Antiplasmodial activity against ring stage Plasmodium falciparum W2 infected in human RBC after 48 hrs by FACS analysis; type: functional, organism-based; conditions: W2, 48 h
Plasmodium berghei [7] = test: Ratio of primaquine IC50 to compound IC50 for liver stage Plasmodium berghei infected in human HuH7 cells; type: functional, Huh-7
[8] = biological target: T1, Dihydroorotate dehydrogenase (fumarate) (Saccharomyces cerevisiae S288c) (UniProt P28272); test: Inhibition of Saccharomyces cerevisiae DHODH expressed in Plasmodium falciparum Dd2 by [3H]-hypoxanthine incorporation assay in presence of proguanil
T1 sequence (whole entry): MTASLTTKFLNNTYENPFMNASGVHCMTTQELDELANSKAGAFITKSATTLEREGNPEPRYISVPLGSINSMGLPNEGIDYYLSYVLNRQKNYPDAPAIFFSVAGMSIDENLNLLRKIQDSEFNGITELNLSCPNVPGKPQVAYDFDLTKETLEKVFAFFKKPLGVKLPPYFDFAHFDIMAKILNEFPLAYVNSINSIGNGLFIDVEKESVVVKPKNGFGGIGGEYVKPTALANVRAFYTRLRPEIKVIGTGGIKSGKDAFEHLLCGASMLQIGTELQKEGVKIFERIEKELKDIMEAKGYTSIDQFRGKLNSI

[9] = Inhibition of Cytochrome b-c1 complex in Plasmodium falciparum 3D7A mitochondria assessed as antimycin-sensitive decylubiquinol-cytochrome c oxidoreductase level
[10] = Inhibition of heme crystallization to hemozoin; type: functional
Plasmodium falciparum [11] = test: Inhibition of Plasmodium falciparum Enoyl-ACP reductase using Crotonoyl-CoA as substrate up to 50 uM after 20 mins by fluorescence assay
Plasmodium falciparum [12] = test: Inhibition of Plasmodium falciparum thioredoxin reductase using DTNB as substrate up to 50 uM after 1 hr by colorimetric assay
[13] = biological target: T1, Dihydroorotate dehydrogenase (fumarate) (Saccharomyces cerevisiae S288c); test: Inhibition of Saccharomyces cerevisiae DHODH expressed in Plasmodium falciparum Dd2 by [3H]-hypoxanthine incorporation assay

Row | logKA [2] | pIC50 (Plasmodium falciparum [6]) | pIC50 [10] | Compound | pIC50 (Plasmodium berghei [1]) | CC50 at 48 h [4] [nM] | Ratio CC50/IC50 [5] | other results
1 | 3.9 | 5.81 | – | CCn1cc/c(=N\c2ccc(Oc3cccc(OC(F)(F)F)c3)cc2)c2ccc(C(F)(F)F)cc21 | 6.27 | 12900 | 24 | half-life at 24 h, 1 µM ([3]; microsomes): 8.5 h
2 | 4.7 | – | – | Cc1nc(C)c(Cl)c(O)c1Cl [CLOPIDOL] | 5.84 | – | – | –
3 | 5.1 | 5.93 | 4.81 | CCn1cc/c(=N\c2ccc(Oc3cccc(OC(F)(F)F)c3)cc2)c2ccc(Cl)cc21 | 7.09 | 5160 | 63.7 | Ratio IC50 (Plasmodium berghei [7]): 94; inhibition [8]: inactive; pIC50 [9]: 5.92; inhibition (Plasmodium falciparum [11]): inactive; inhibition (Plasmodium falciparum [12]): inactive; inhibition [13]: inactive
4 | 5 | 5.77 | – | CCn1cc/c(=N\c2ccc(Cc3ccccc3)cc2)c2ccc(Cl)cc21 | 6.23 | 2890 | 4.91 | –
5 | – | – | – | O=C1C(O)=C([C@H]2CC[C@H](c3ccc(Cl)cc3)CC2)C(=O)c2ccccc21 [ATOVAQUONE] | 9.42 | – | – | pIC50 [9]: 9.52
6 | 5.2 | 5.51 | – | CCn1cc/c(=N\c2cccc(CCc3ccc(OC(F)(F)F)cc3)c2)c2ccc(Cl)cc21 | 6.64 | 3940 | 17.4 | –
7 | 5.7 | 6.23 | 4.77 | CCn1cc/c(=N\c2ccc(-c3ccccc3)cc2)c2ccc(C(F)(F)F)cc21 | 6.24 | 7040 | 12.2 | half-life at 24 h, 1 µM ([3]; liver microsomes): 4.2 h; inhibition [8]: inactive; pIC50 [9]: 4.55; inhibition (Plasmodium falciparum [11]): inactive; inhibition (Plasmodium falciparum [12]): inactive; inhibition [13]: inactive
8 | – | – | 5.18 | CCN(CC)CCCC(C)Nc1ccnc2cc(Cl)ccc12 (stereo unspecified) [CHLOROQUINE] | – | – | – | –
9 | – | – | – | O=C(CC1NCCCC1O)Cn1cnc2cc(Br)c(Cl)cc2c1=O (stereo unspecified) [HALOFUGINONE] | 7.77 | – | – | –
10 | – | 5.27 | – | CCOC(=O)c1cn(CC)c2ccc(F)cc2/c1=N/c1ccc(-c2ccccc2)cc1 | < 5.00 | – | – | –
11 | 4.9 | 5.78 | – | CCn1cc/c(=N\c2cccc(CCc3ccc(OC(F)(F)F)cc3)c2)c2ccc(C(F)(F)F)cc21 | 6.63 | 6090 | 25.9 | –
12 | 5.6 | 6.27 | 4.72 | CCn1cc/c(=N\c2ccc(-c3ccccc3)cc2)c2ccc(Cl)cc21 | 6.70 | 4610 | 23.6 | half-life at 24 h, 1 µM ([3]; liver microsomes): 4 h
13 | 5.4 | 6.05 | – | CCn1cc/c(=N\c2ccc(Oc3ccccc3)cc2)c2ccc(Cl)cc21 | 6.67 | 5330 | 24.9 | –
14 | 4.9 | 6.02 | 4.87 | CCn1cc/c(=N\c2ccc(Oc3ccc(OC(F)(F)F)cc3)cc2)c2ccc(Cl)cc21 | 6.84 | 3530 | 24.3 | –
15 | – | 5.23 | – | CCOC(=O)c1cn(C)c2ccc(F)cc2/c1=N/c1ccc(-c2ccccc2)cc1 | < 5.00 | – | – | –
16 | – | 5.90 | – | CCn1cc/c(=N\c2ccc(Oc3ccc(C(F)(F)F)cc3)cc2)c2ccc(Cl)cc21 | 6.63 | 3200 | – | –
17 | 5.1 | 5.96 | 4.79 | CCn1cc/c(=N\c2ccc(Oc3ccc(Cl)cc3)cc2)c2ccc(Cl)cc21 | 7.06 | 2690 | 30.9 | Ratio IC50 (Plasmodium berghei [7]): 94; half-life at 24 h, 1 µM ([3]; microsomes): 3.9 h
18 | – | – | – | CCn1cc/c(=N\c2cccc(CCc3ccc(Cl)cc3)c2)c(Cl)c1 | 6.39 | – | – | –
19 | 4.9 | 5.97 | – | Cn1cc/c(=N\c2ccc(Oc3ccc(C(F)(F)F)cc3)cc2)c2ccc(Cl)cc21 | 6.64 | 3080 | 13.4 | half-life at 24 h, 1 µM ([3]; liver microsomes): 4.1 h
